Screening results: PubChem, SRMLSC
Many of the other results were omitted from the sample, so hits are more common in it than they were.
HUVEC prolif 384 – inhibitors of HUVEC proliferation, primary screen, cell-based, 384-well. CellTiter-Glo luminescence, 72 h; hits give low values. viability, % at 10 µM (by protocol). 86,000 tested, 1.1% active. AID 648, 2007;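 active = viability at or below 30%; inactive = viability above 30%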;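 note: 100% = median luminescence of DMSO-only cell control wells on each plate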
H69AR inhibit – proliferation blockers of H69AR lung cancer cells, primary screen, cell-based, human, 86K library. H69AR lung tumor viability, ATP luminescence, 72 h; hits give low values. viability, % at 10 µM. 85,000 tested, 6% active. AID 598, 2007;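 active = viability at or below 40%; inactive = viability above 40%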;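 note: multidrug resistant small cell line overexpressing MRP-1 efflux transporter; 100% = mean luminescence of untreated control wells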
Lung fibro prol – antiproliferative effect on LL 47 fibroblasts – human, LL 47 cells, CellTiter-Glo luminescence, primary screen. LL 47 human lung fibroblast viability, ATP luminescence; hits give low values. viability, % at 10 µM. 85,000 tested, 1.1% active. AID 719, 2007;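 active = viability at or below 50% in the single dose screen; inactive = viability above 50%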;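 note: compound exposure lasted 72 h before the ATP readout; 100% = median luminescence of untreated cell-only wells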
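Benchmarks: Cell-only wells, no compound | Test system: LL 47 human lung fibroblasts, passage 12 or lower | Input: 1,150 cells/well | Measured by: CellTiter-Glo luminescence measuring cellular ATP | Medium: IMEM, 15% FBS supplement | Schedule: Overnight attachment after seeding, then 72 h compound exposure at 37 °C | Doses: Compound addition at 0.1% DMSO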
HCT116 bCat-KO – primary screen for growth suppressors in beta-catenin knockout HCT116 cells (colon tumor, human); HCT116 beta-catenin knockout viability, CellTiter-Glo, 60 h; hits give low values; viability, % at 10 µM; 140,000 tested, 1.5% active;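 active = viability at or under a set limit, the compound median less 4 SD, cut at about 6% in these data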;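 note: 0% = Hyamine 1622 control at 20 µM and 100% = untreated cell control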
HCT116 PTEN-null – growth suppression of PTEN-null HCT116, primary screen, cell-based, CellTiter-Glo | HCT116 PTEN-null viability, 60 h; hits give low values | viability, % at 10 µM | 140,000 tested, 1.2% active | AID 827, 2007;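 active = viability at or below a set limit, 4 SD under the median of all tested compounds, cut at about 3.7% in these data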;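 note: PTEN knockout HCT116 line with beta catenin targeted HCT116 as companion control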
An asterisk follows results filed as active; . = no result given.

SMILES	HUVEC prolif 384	H69AR inhibit	Lung fibro prol	HCT116 bCat-KO	HCT116 PTEN-null
COc1ccc(O)c(C(=O)CC(=O)c2ccc(F)cc2)c1	.	.	.	67.8	56.8
COc1ccc(C2=NN(C(C#N)c3ccc(OC)cc3)C(c3ccccc3)C2)cc1 (stereo unspecified)	.	.	.	47.6	46.7
CSc1ncccc1C(=O)OCc1ccccc1	102.4	105.3	99.1	95.6	100.0
COc1ccc(-c2nn(C)c3sc(C(=O)NCc4ccco4)cc23)cc1OC	97.0	75.2	106.8	114.0	100.6
CCCC(=O)Nc1ccc(C)c(O)c1	.	.	.	1.0*	1.0*
CCOC(=O)C1CCCN(c2nc3ccccc3nc2C(C#N)C(=O)OCC)C1 (stereo unspecified)	72.9	56.2	78.5	49.3	37.8
CN(/N=C/C=C/c1ccccc1)C1=NS(=O)(=O)c2ccccc21	.	.	.	96.8	89.0
CC(C)(C)NC(=O)c1cccc(NC(=O)c2ccc(NC(=O)c3ccco3)cc2)c1	81.7	32.7*	93.9	68.4	57.0
O=C(Oc1c(Cl)cc(Cl)c2cccnc12)c1cccs1	47.8	27.4*	60.9	12.3	11.5
O=c1c2c3nc4ccccc4nc3n(-c3cccc(F)c3)c2ncn1Cc1ccc2c(c1)OCO2	72.6	18.1*	65.8	.	.
CCOc1ccc(-n2c(N)c(-c3nc4ccccc4[nH]3)sc2=S)cc1	54.4	22.3*	73.7	99.4	87.6
COC(=O)Cn1ncc(N2C3CC(CC(C)(C)C3)C2C)c(Cl)c1=O (stereo unspecified)	.	.	.	94.2	92.5
CC1Cc2ccccc2N1C(=O)CSc1nnc2c(n1)[nH]c1ccc(F)cc12 (stereo unspecified)	53.5	37.5*	100.1	35.6	7.0
O=C(/C=C/c1cccc(OCc2ccccc2)c1)c1cccnc1	.	.	.	2.7*	0.7*
Cc1ccc(CSCC(=O)N/N=C/c2cccc(OC3CSC3)c2)cc1	.	.	.	102.8	99.5
COc1cccc(-c2nc(NC(C)(C)C)c3ccccc3n2)c1O	67.2	32.5*	80.0	78.5	75.1
CCOc1cccc(-c2nnc3sc(-c4ccco4)nn23)c1	104.5	77.3	96.9	100.0	101.1
COc1ccc(Oc2ccccc2C=O)cc1	.	.	.	12.0	12.5
O=C1C(Cl)=C(Nc2ccccc2)C(=O)c2ccccc21	.	.	.	1.1*	1.0*
CC(C(=O)O)N1C(=O)/C(=C/c2cccn2C)SC1=S (stereo unspecified)	.	.	.	97.4	97.9
N=C1C(=O)OCC1c1ccccc1NC(=O)CN1CCOCC1 (stereo unspecified)	.	.	.	95.8	106.9
CCOc1cc(CNc2ccc(O)cc2)ccc1OCc1ccc(Cl)cc1Cl	.	.	.	62.4	49.0
COc1ccc2[nH]c(=O)c(CN(C)C(=O)c3ccncc3)cc2c1	89.3	94.4	97.0	108.0	106.3
COc1cc(NC(=O)c2ccco2)c(OC)cc1NC(=O)c1cc(OC)c(OC)c(OC)c1	71.4	24.1*	106.9	65.7	83.0
CCn1c2ccc(OC)cc2c2nc3ccccc3nc21	76.8	43.6	87.0	61.9	72.8
SMILES	HUVEC prolif 384	H69AR inhibit	Lung fibro prol	HCT116 bCat-KO	HCT116 PTEN-null
CCc1ccc2oc(-c3cc(N)cc(C)c3O)nc2c1	81.4	23.0*	82.2	63.5	73.3
O=C(CSc1nc(-c2cccs2)cc(C(F)(F)F)n1)Nc1cc(OCC(F)(F)F)cc([N+](=O)[O-])c1	.	.	.	2.1*	9.4
Nc1nonc1C(=O)NCCNCc1c(OCc2ccccc2F)ccc2ccccc12	43.3	11.7*	61.0	53.6	48.5
Cc1cc(C)n(-c2ccc(C(=O)Nc3nc4ccccc4s3)cc2)n1	60.2	15.2*	102.2	91.6	90.1
Cc1cccn2c(=O)c(/C=C(\C#N)S(=O)(=O)c3ccccc3)c(Oc3ccc(Cl)cc3)nc12	.	.	.	3.6*	2.2*
O=C(CCc1ccc(S(=O)(=O)NCc2ccccc2)cc1)NCC1CCCO1 (stereo unspecified)	.	.	.	97.5	96.7
C/C(=N\NC(=O)c1c(Br)c(C)nn1C)c1ccc(NC(=O)C(C)Oc2ccc(Cl)cc2C)cc1 (stereo unspecified)	.	.	.	0.9*	1.4*
O=C(NCCc1ccc(Cl)cc1)C1CCC(CNc2c(N3CCCCC3)c(=O)c2=O)CC1 (stereo unspecified)	.	.	.	78.0	79.2
CCCCn1c(SCc2nc3ccccc3s2)nc2ccccc2c1=O	.	.	.	54.2	39.8
CCOC(=O)c1c(NC(=O)c2ccc(Cl)s2)sc(C)c1C	76.1	32.6*	100.1	.	.
COc1ccc(OC)c(CCNC(=O)Cn2sc3nc(C)cc(C)c3c2=O)c1	76.7	0.0*	31.4*	1.9*	1.9*
O=C(N/N=C/c1ccc([N+](=O)[O-])s1)c1ccccc1Br	62.0	15.7*	63.0	1.9*	1.8*
Cc1ccc(C)c(OCC(=O)N/N=C/c2c(C)nn(-c3ccccc3)c2Cl)c1C	.	.	.	2.1*	1.8*
CCn1cc(Br)c(C(=O)NC(=S)Nc2ccc(C(=O)OC)cc2)n1	.	.	.	86.4	94.6
CS(=O)(=O)c1nc(-c2ccccc2)cc(-c2ccccc2)c1C#N	38.8	1.5*	39.5*	1.9*	2.4*
O=C(COc1ccc(S(=O)(=O)N2CCOCC2)cc1)Nc1ccc2c(c1)OCCO2	93.8	.	92.2	100.1	95.5
Cc1ccc(CNCCC2=CCCCC2)cc1	.	.	.	83.0	83.8
CCN(CC1COc2ccccc2O1)S(=O)(=O)c1ccc(C)cc1 (stereo unspecified)	.	.	.	72.3	70.3
COC(=O)CC1Oc2ccc(C)cc2NC1=O (stereo unspecified)	103.3	91.9	104.5	86.9	87.5
Cc1ccccc1NC(=O)N(CCc1nc2ccccc2[nH]1)Cc1ccccc1	68.0	16.5*	98.9	94.3	81.0
COc1cc(CNCc2ccccn2)ccc1OCc1ccc(Cl)cc1Cl	.	.	.	2.4*	3.5*
COc1ccc(NC(=O)CCc2ccccc2)cc1NC(=O)c1ccco1	64.1	36.4*	97.9	80.1	78.6
Cc1c(CN(C)C)c2c(n1C)C(=O)c1ccc(Br)cc1-2	78.3	65.8	76.8	68.0	67.9
N#C/C(=C/c1ccc(Br)o1)C(N)=O	87.3	33.0*	95.5	73.8	85.7
